An excerpt weighted towards active compounds, which were near 2.5% of everything screened.
E-selectin induc = E-selectin induction on HUVECs; P16581; HUVEC E-selectin immunofluorescence imaging; normalized: neutral wells 0, TNF-alpha wells 100; activation, % at 7.58 µM; 260,000 compounds, 0.37% hits; AID 686992;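 active = mean E-selectin-positive cell signal at least 10% of the positive control, reached in at least 60% of replicates, without over 20% cell loss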
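material = human umbilical vein endothelial cells (HUVEC), E-selectin induction | quantity = 3,000 cells/well | medium = EGM-2 growth medium on 0.1% gelatin-coated wells | technique = immunofluorescence imaging | read-out basis = % PE-positive cells | control set = TNF-alpha positive control, DMSO neutral control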
DENV2 CPE rescue = DENV2-induced cell death inhibition. DENV2-infected cells, cytopathic effect rescue, plate reader. CPE inhibition, % at 9.99 µM. 350,000 compounds, 1.7% hits; in the data active = CPE inhibition above about 20%, passing the limit was not always enough; tested in BHK-21 cells
ERAP1 inh = ERAP1 (human) enzyme inhibition; 340,000 compounds, 0.15% hits; recombinant ERAP1, Leu-AMC fluorescence, 60 min; AID 652197; inhibition, % at 10.7 µM;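 active = mean replicate inhibition of at least 30%, or all replicates individually reaching that 30% level; inactive = mean below 30% and not every replicate reaching it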
Target sequence (Q9NZ08 whole entry, looked up): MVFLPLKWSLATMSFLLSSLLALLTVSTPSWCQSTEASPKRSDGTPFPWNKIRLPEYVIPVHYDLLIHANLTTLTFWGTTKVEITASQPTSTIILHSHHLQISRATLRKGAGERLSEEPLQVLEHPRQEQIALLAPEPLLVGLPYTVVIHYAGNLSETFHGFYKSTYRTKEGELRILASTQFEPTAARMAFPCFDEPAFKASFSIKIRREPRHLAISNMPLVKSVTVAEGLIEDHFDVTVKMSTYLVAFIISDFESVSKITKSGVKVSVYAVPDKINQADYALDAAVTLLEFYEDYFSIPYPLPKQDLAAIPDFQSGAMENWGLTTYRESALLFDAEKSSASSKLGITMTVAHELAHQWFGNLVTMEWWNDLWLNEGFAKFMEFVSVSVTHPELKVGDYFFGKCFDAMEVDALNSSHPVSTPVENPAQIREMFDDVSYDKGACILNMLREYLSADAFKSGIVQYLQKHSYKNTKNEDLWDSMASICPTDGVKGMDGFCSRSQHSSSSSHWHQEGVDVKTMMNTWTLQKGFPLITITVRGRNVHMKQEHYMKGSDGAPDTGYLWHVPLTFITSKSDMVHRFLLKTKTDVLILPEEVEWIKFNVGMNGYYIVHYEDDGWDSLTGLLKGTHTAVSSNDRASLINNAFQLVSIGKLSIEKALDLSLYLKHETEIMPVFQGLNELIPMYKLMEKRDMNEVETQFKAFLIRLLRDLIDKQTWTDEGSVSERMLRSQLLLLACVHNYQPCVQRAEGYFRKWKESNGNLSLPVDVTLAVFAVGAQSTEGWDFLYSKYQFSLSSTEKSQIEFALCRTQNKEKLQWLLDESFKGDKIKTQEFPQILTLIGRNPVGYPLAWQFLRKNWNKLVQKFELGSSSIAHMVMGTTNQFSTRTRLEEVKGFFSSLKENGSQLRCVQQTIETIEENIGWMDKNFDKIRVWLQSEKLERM
PglD inh = inhibitors of Campylobacter jejuni PglD acetyltransferase; inhibition, % at 12.5 µM; purified PglD enzyme, DTNB colorimetric CoA detection; AID 602405; 360,000 compounds, 0.098% hits; in the data active = inhibition above about 16%, passing the limit was not always enough
SIRT5 block = inhibitors of human sirtuin-5 desuccinylase. 330,000 compounds, 1.1% hits. inhibition, % at 15 µM. Purified SirT5, succinyl-peptide AMC, trypsin-coupled fluorescence. AID 652115; in the data active = inhibition above about 15%
Each line names hits and unclear results; the compound was inactive in the other large screens; ! = not confirmed by another sample.

O=C(Nc1ccc(CSc2ccccc2)cc1)c1ccccc1	SIRT5 block 15 (no result: E-selectin induc, PglD inh)
COc1ccc(C)cc1NC(=O)CSc1nnc(-c2cc3cccc(OC)c3o2)n1N	none (no result: E-selectin induc, DENV2 CPE rescue, ERAP1 inh, SIRT5 block)
CCCN1[C@@H]2c3ccc(C4=CCCC4)c(=O)n3C[C@@H]2[C@@H](CO)[C@@H]1C(=O)NCC	SIRT5 block 18
Cc1ccc(C)c(S(=O)(=O)Nc2ccc(-n3cnnn3)cc2)c1	none (no result: E-selectin induc, DENV2 CPE rescue, ERAP1 inh, SIRT5 block)
CCOC(=O)/C=C/c1cc(F)ccc1O	DENV2 CPE rescue 20.7 (no result: PglD inh)
CC(=O)Nc1ccc(NC(=O)C2CCCN2C(=O)Nc2ccccc2[N+](=O)[O-])cc1 (stereo not drawn)	SIRT5 block 20.5
O=C(c1ccccc1)N1[C@H](CO)[C@H](c2ccccc2)C12CN(CCC(F)(F)F)C2	DENV2 CPE rescue 20 (no result: PglD inh)
Oc1ccccc1/C=N/n1c(COc2ccccc2)n[nH]c1=S	none
O=C(c1cc2c(s1)CCCC2)n1cccn1	none (no result: E-selectin induc)
COc1cccc(-c2ccc3c(c2)O[C@H](CN(C)Cc2cccnc2)[C@@H](C)CN([C@@H](C)CO)S3(=O)=O)c1	none
CCOC(=O)C[C@H]1c2ccccc2S(=O)(=O)N1c1ccccc1	DENV2 CPE rescue 37.0 (no result: ERAP1 inh, SIRT5 block)
O=C(Nc1ccccc1C(=O)NCC1CCCO1)c1ccco1 (stereo not drawn)	none (no result: E-selectin induc, DENV2 CPE rescue, ERAP1 inh, SIRT5 block)
COCC#Cc1ccc([C@H]2[C@H]3CN(Cc4cncnc4)CCCCN3[C@H]2CO)cc1	DENV2 CPE rescue 21
COc1ccc(C(CNS(=O)(=O)c2ccc(NC(C)=O)c(OC)c2)N2CCCCC2)cc1 (stereo not drawn)	none
C[C@H]1CN([C@@H](C)CO)C(=O)c2cc(NC(=O)CCC(F)(F)F)ccc2O[C@H]1CN(C)C(=O)Nc1cccc2ccccc12	DENV2 CPE rescue 26
Cc1noc(C)c1S(=O)(=O)Nc1ccc2c(c1)CC(=O)N([C@@H](C)CO)C[C@@H](C)[C@H](CN(C)Cc1ccncc1)O2	none (no result: E-selectin induc, DENV2 CPE rescue)
C[C@@H]1CN([C@@H](C)CO)S(=O)(=O)c2ccc(C#CC3CCCC3)cc2O[C@@H]1CN(C)Cc1cccnc1	none
CCOC(=O)[C@H](O)[C@@H](O)c1cccc([C@H](O)[C@@H](O)C(=O)OCC)c1	DENV2 CPE rescue 41 (no result: SIRT5 block)
O=C(C[C@@H]1CC[C@@H]2[C@H](COC[C@@H](O)CN2Cc2ccc3c(c2)OCO3)O1)N1CCOCC1	SIRT5 block 27
COc1ccc(S(=O)(=O)N2CCC3CC2c2cc(-c4ccc5c(c4)OCO5)ccc23)cc1 (stereo not drawn)	DENV2 CPE rescue 88.7
C[C@@H]1CN([C@@H](C)CO)S(=O)(=O)c2ccc(Br)cc2O[C@@H]1CN(C)S(=O)(=O)c1cn(C)cn1	DENV2 CPE rescue 24!
C=C(NC(=O)C(=C)NC(=O)c1csc(C2=NC3c4csc(n4)C4NC(=O)c5csc(n5)C(C(C)(O)C(C)O)NC(=O)C5CSC(=N5)/C(=C/C)NC(=O)C(C(C)O)NC(=O)c5csc(n5)C3(CC2)NC(=O)C(C)NC(=O)C(=C)NC(=O)C(=C)NC(=O)C(C(C)C)NC2C=Cc3c(C(C)O)cc(nc3C2O)C(=O)OC4C)n1)C(N)=O (stereo not drawn)	DENV2 CPE rescue 60 (no result: E-selectin induc, PglD inh)
C[C@@H]1CCCCO[C@@H](CN(C)C)[C@H](C)CN([C@@H](C)CO)C(=O)c2cc(NC(=O)C3CCCCC3)ccc2O1	none (no result: DENV2 CPE rescue, ERAP1 inh, PglD inh, SIRT5 block)
c1ccc(C[C@H]2CNCCN2CCCCC2CCCCC2)cc1	none (no result: ERAP1 inh, SIRT5 block)
C[C@H](CO)N1C[C@H](C)[C@@H](CN(C)Cc2ccc(Oc3ccccc3)cc2)Oc2c(NC(=O)CCCCCC(=O)Nc3ccccc3N)cccc2C1=O	SIRT5 block 22 (no result: PglD inh)
CCN(CC(=O)Nc1c(F)cccc1F)C(=O)c1ccc(COc2ccccc2)cc1	DENV2 CPE rescue 89 (no result: E-selectin induc)
O=C(C1=NN[C@@H]2C(=O)N(c3cccc(F)c3)C(=O)[C@H]12)c1ccc2ccccc2n1	SIRT5 block 16
COc1ccc(NC(=O)N(C)C[C@H]2Oc3ncc(C#C[C@@H](C)O)cc3C(=O)N([C@@H](C)CO)C[C@H]2C)cc1	none

Screens from PubChem.
